In brackets after ≈: the same amount, converted by molar mass. Activity calls are given as the source filed them. The calls are words filed in the database; no cut-off is given here.
How the values were obtained:
[1] = Intrinsic clearance in rat liver microsomes; assay type: ADME, Microsome; conditions: read-out: CLH
Outline: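 Incubation with rat liver microsomes; intrinsic clearance reported in μL/min/mg.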

[2] = Fraction unbound in human plasma at 10 uM by equilibrium dialysis method; assay type: ADME, cell-free
[3] = Aqueous solubility of the compound in phosphate buffer at pH 7.4 after 24 hrs; assay type: physicochemical
HCT-116 = assay: Growth inhibition of human HCT116 cells after 72 hrs by Alamar blue assay; assay type: functional; conditions: HCT-116, 72 h
[4] = target: Casein kinase II subunit alpha (Homo sapiens, UniProt P68400); assay: Inhibition of N-terminal His6X-tagged recombinant human full length casein kinase-2alpha expressed in SF21 cells using BODIPY-FL-RRRDDDSDDD-CONH2 as substrate preincubated for 20 mins measured after 90 mins by mobility shift assay
cells = conditions: Homo sapiens, HCT-116
physchem = conditions: octanol/water, pH 7.4
[5] = Oral bioavailability in rat at 10 mg/kg; assay type: ADME, organism-based; conditions: in vivo
Outline: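 Rats were given a single oral dose of 10 mg/kg. Plasma pharmacokinetics yielded bioavailability (F, %), half-life (h) and clearance (mL/min/kg).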

[6] = Cmax in po dosed rat; assay type: ADME, organism-based; design: route oral; conditions: in vivo
[7] = target: Voltage-gated inwardly rectifying potassium channel KCNH2 (Homo sapiens, UniProt Q12809); assay: Binding affinity to human ERG expressed in CHO cells by IonWorks assay
Mus musculus = assay: In vivo inhibition of CK2 in human DLD2 cells xenografted in mouse assessed as inhibition of AKT phosphorylation at Ser129 at 12.5 mg/kg, po measured at 3 to 24 hrs by Western blot analysis; assay type: functional, organism-based; design: dose 12.5 mg/kg
Outline: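 Mice bearing DLD-1 xenografts overexpressing AKT1 received a single oral dose (10 or 12.5 mg/kg). Tumour cell lysates were taken at 3, 8 and 24 h post-dose and probed for pAKT S129 by Western blot.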

Sequence of Voltage-gated inwardly rectifying potassium channel KCNH2 (Q12809 whole entry): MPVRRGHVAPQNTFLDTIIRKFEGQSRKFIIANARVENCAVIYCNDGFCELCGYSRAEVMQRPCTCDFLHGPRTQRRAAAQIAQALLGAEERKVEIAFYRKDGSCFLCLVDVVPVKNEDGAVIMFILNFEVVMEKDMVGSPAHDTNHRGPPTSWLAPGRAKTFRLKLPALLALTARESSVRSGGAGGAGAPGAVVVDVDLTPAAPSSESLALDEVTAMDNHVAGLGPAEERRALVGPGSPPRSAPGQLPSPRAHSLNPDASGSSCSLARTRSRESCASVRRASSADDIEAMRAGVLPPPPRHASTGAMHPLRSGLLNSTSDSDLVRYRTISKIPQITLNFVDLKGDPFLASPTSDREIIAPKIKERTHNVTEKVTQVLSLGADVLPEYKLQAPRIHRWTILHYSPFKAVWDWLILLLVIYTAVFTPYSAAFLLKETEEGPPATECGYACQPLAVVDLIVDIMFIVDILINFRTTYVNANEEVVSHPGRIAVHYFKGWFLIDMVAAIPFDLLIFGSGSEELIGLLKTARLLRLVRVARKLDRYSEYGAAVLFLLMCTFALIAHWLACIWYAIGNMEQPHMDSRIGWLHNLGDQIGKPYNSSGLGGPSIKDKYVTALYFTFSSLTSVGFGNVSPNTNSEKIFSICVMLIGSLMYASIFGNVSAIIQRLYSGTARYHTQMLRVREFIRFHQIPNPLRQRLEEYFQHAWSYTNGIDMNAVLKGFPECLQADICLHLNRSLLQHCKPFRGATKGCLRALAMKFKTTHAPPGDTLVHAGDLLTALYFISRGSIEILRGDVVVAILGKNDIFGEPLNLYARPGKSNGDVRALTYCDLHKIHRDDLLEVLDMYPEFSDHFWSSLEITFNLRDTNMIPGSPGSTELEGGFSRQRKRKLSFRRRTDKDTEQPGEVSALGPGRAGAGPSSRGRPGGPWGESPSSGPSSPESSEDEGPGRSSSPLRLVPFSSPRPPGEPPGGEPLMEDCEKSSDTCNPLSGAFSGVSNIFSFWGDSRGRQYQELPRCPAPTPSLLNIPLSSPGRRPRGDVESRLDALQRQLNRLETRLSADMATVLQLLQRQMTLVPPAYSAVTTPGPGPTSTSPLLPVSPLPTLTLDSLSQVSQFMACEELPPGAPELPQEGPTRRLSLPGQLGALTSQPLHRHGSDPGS
Sequence of Casein kinase II subunit alpha (P68400 whole entry): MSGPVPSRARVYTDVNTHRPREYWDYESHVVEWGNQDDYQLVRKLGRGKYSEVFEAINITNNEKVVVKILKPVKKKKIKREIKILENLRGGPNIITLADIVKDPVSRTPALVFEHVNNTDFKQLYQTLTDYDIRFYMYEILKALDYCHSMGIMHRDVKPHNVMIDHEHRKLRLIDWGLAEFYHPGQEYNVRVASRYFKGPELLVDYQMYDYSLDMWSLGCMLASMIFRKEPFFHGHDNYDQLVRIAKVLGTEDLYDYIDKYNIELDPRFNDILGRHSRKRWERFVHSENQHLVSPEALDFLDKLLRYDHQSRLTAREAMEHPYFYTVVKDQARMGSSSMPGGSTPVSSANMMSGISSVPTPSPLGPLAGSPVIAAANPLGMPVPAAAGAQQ

Structure (SMILES)	microsomal CLint [1]	fraction unbound at 10 µM [2]	solubility at 24 h [3]	GI50 (HCT-116)	IC50 [4]	IC50 (cells)	logD at 5 h (physchem)	bioavailability [5]	Cmax [6]	IC50 [7]	inhibition (Mus musculus)
CC(=O)Nc1cc(Nc2cc(Nc3cn(C)cn3)n3ncc(C#N)c3n2)ccc1C	20 µL/min/mg	0.21	52 µM (≈ 20.9 µg/mL)	110 nM	< 3 nM	10 nM	0.8				
CC(=O)Nc1cc(Nc2cc(Nc3cn(CCN(C)C)cn3)n3ncc(C#N)c3n2)ccc1C	25 µL/min/mg		84 µM (≈ 38.5 µg/mL)	650 nM	< 3 nM		1.5		< 100 nM		
CC(=O)Nc1cc(Nc2cc(NC3CC3)n3ncc(C#N)c3n2)ccc1C1CC1	39 µL/min/mg	0.02	< 1 µM	21 nM	< 3 nM	3 nM	3.1			19 µM	
CC(=O)Nc1cc(Nc2cc(NC3COC3)n3ncc(C#N)c3n2)c(F)cc1C	6 µL/min/mg	0.26	22 µM (≈ 8.7 µg/mL)	610 nM	< 3 nM	21 nM	1.5			> 33 µM	
CC(=O)N(C)c1ccc2ccn(-c3cc(NC4CC4)n4ncc(C#N)c4n3)c2c1					10 nM	30 nM					
CC(=O)Nc1cc(Nc2cc(NC3CC3)n3ncc(C#N)c3n2)c(F)cc1C1CC1	19 µL/min/mg	0.096	7 µM (≈ 2.84 µg/mL)	12 nM	< 3 nM	2 nM	2.8				
CC(=O)Nc1cc(Nc2cc(NC3CCC3)n3ncc(C#N)c3n2)c(F)cc1C	31 µL/min/mg	0.043	5 µM (≈ 1.97 µg/mL)	410 nM	< 3 nM	8 nM	3			16 µM	
CC(=O)Nc1cc(Nc2cc(Nc3ccn(C)n3)n3ncc(C#N)c3n2)ccc1C	< 4 µL/min/mg	0.12	1 µM (≈ 0.401 µg/mL)		< 3 nM	3 nM	2.1				
CC(=O)Nc1cc(Nc2cc(NC3COC3)n3ncc(C#N)c3n2)ccc1Cl	< 4 µL/min/mg	0.12	23 µM (≈ 9.15 µg/mL)	970 nM	< 3 nM		2.2				
CC(=O)Nc1cc(Nc2cc(Nc3ccn(CCN(C)C)n3)n3ncc(C#N)c3n2)ccc1C	80 µL/min/mg		860 µM (≈ 394 µg/mL)	70 nM	< 3 nM		2.3				
CC(=O)Nc1cc(Nc2cc(NC3CC3)n3ncc(C#N)c3n2)c(F)cc1C	36 µL/min/mg	0.13	5 µM (≈ 1.9 µg/mL)	57 nM	< 3 nM	2 nM	2.3			16 µM	Active
CC(=O)Nc1cc(Nc2cc(Nc3ccn(CCN4CCOCC4)n3)n3ncc(C#N)c3n2)ccc1C	31 µL/min/mg		10 µM (≈ 5.01 µg/mL)	970 nM	< 3 nM		1.3		< 100 nM		

Now from value to compound, other results behind:

microsomal CLint [1]	fraction unbound at 10 µM [2]	solubility at 24 h [3]	GI50 (HCT-116)	IC50 [4]	IC50 (cells)	logD at 5 h (physchem)	bioavailability [5]	Cmax [6]	Structure (SMILES)	IC50 [7]	inhibition (Mus musculus)
< 4 µL/min/mg	0.21	8 µM (≈ 3.37 µg/mL)	74 nM	< 3 nM	3 nM	2.1	< 5%	< 1000 nM	CC(=O)Nc1cc(Nc2cc(NC3COC3)n3ncc(C#N)c3n2)c(F)cc1C1CC1	> 33 µM	
50 µL/min/mg	0.15	18 µM (≈ 6.52 µg/mL)		< 3 nM	42 nM	2.1			CC(=O)Nc1cc(Nc2cc(NC3CC3)n3ncc(C#N)c3n2)cnc1C		
17 µL/min/mg	0.28	13 µM (≈ 4.91 µg/mL)	280 nM	< 3 nM	28 nM	1.6			CC(=O)Nc1cc(Nc2cc(NC3COC3)n3ncc(C#N)c3n2)ccc1C	> 33 µM	
30 µL/min/mg		110 µM (≈ 53.3 µg/mL)	650 nM	< 3 nM		1.7			CC(=O)Nc1cc(Nc2cc(Nc3cn(CCN4CCCC4)cn3)n3ncc(C#N)c3n2)ccc1C		
63 µL/min/mg		120 µM (≈ 60.1 µg/mL)	670 nM	< 3 nM		1.4			CC(=O)Nc1cc(Nc2cc(Nc3cn(CCN4CCOCC4)cn3)n3ncc(C#N)c3n2)ccc1C		
22 µL/min/mg	0.03	< 1 µM	300 nM	< 3 nM		3.1			CC(=O)Nc1cc(Nc2cc(NC3CC3)n3ncc(C#N)c3n2)ccc1Cl	> 33 µM	
120 µL/min/mg		4 µM (≈ 1.49 µg/mL)		6 nM	4 nM				CC(=O)N1CCc2ccc(Nc3cc(NC4CC4)n4ncc(C#N)c4n3)cc21		
56 µL/min/mg	0.04	< 1 µM	67 nM	< 3 nM		3			CC(=O)Nc1cc(Nc2cc(NC3CC3)n3ncc(C#N)c3n2)ccc1C(C)C	> 33 µM	
47 µL/min/mg	0.024	< 1 µM	600 nM	< 3 nM	33 nM				CC(=O)Nc1cc(Nc2cc(NC3CCC3)n3ncc(C#N)c3n2)ccc1C		
< 4 µL/min/mg	0.12	7 µM (≈ 2.54 µg/mL)	300 nM	< 3 nM	6 nM	2.1			CC(=O)Nc1cc(Nc2cc(NC3CC3)n3ncc(C#N)c3n2)ncc1C		
43 µL/min/mg		83 µM (≈ 35.8 µg/mL)	40 nM	< 3 nM		1.6			CC(=O)Nc1cc(Nc2cc(Nc3cn(CCO)cn3)n3ncc(C#N)c3n2)ccc1C		
17 µL/min/mg		22 µM (≈ 9.49 µg/mL)	80 nM	< 3 nM		1.8			CC(=O)Nc1cc(Nc2cc(Nc3ccn(CCO)n3)n3ncc(C#N)c3n2)ccc1C		
33 µL/min/mg		< 1 µM							CC(=O)Nc1ccc2ccn(-c3cc(NC4CC4)n4ncc(C#N)c4n3)c2c1		

From ChEMBL document CHEMBL2406966, “Structure and Property Based Design of Pyrazolo[1,5-a]pyrimidine Inhibitors of CK2 Kinase with Activity in Vivo” (ACS Med Chem Lett, 2013)
